Results taken from ChEMBL document CHEMBL2311473, “Characterization of antimicrobial, cytotoxic, and antiendotoxin properties of short peptides with different hydrophobic amino acids at "a" and "d" positions of a heptad repeat sequence” (J Med Chem, 2013).
Converted amounts (≈) assume the structure as drawn. The source made the active and inactive calls. The rule behind the calls is not given here.

How the values were obtained:
Lipopolysaccharide (LPS) [1] = assay: Binding affinity to LPS assessed as inhibition of LPS-induced LAL enzyme activation at 18 uM after 30 mins by spectrophotometric analysis
Outline: (§1)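 Chromogenic limulus amoebocyte lysate endotoxin kit. Peptide binding to LPS estimated from inhibition of LPS-induced LAL enzyme activation, i.e. reduced substrate colour, and reported as percentage LPS binding.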

Lipopolysaccharide (LPS) [2] = assay: Binding affinity to LPS assessed as inhibition of LPS-induced LAL enzyme activation at 9 uM after 30 mins by spectrophotometric analysis; outline: as §1
Lipopolysaccharide (LPS) [3] = assay: Binding affinity to LPS assessed as inhibition of LPS-induced LAL enzyme activation at 4.5 uM after 30 mins by spectrophotometric analysis; outline: as §1
Lipopolysaccharide (LPS) [4] = assay: Binding affinity to FITC-tagged LPS assessed as induction of disintegration up to 40 uM by […]; details: in the assay text read “fluorescence dequenching” for “circular dichroism”
Outline: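 FITC-LPS (0.5 μg/mL) titrated with increasing peptide concentrations. Disaggregation read as dequenching, i.e. rise in FITC fluorescence, monitored after each addition until emission reached equilibrium.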

Lipopolysaccharide (LPS) [5] = assay: Binding affinity to LPS assessed as increase in helical structure at 36 uM by circular dichroism analysis
Outline: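 CD spectra of peptides (36 μM) recorded alone and with LPS at 3.8 and 6.25 μM.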

RAW264.7 [6] = assay: Antiinflammatory activity in mouse RAW264.7 cells assessed as inhibition of LPS-induced IL6 secretion at 1.5 to 4.5 uM after 12 hrs by ELISA; format: functional, cell-based
Outline: (§2)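 RAW 264.7 cells treated with LPS alone or LPS plus peptide. TNF-α and IL-6 measured by ELISA in culture supernatant and expressed as percentage inhibition of LPS-induced secretion. Mean of three independent experiments, SD shown.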

RAW264.7 [7] = assay: Antiinflammatory activity in mouse RAW264.7 cells assessed as downregulation of LPS-induced iNOS2 expression at 4.5 uM after 24 hrs by Western blotting analysis; format: functional, cell-based
Outline: (§3)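 RAW 264.7 cells (~2 × 10^5) stimulated with LPS 1 μg/mL plus peptide 4.5 μM for 24 h. Cells washed in ice-cold PBS and lysed in Laemmli buffer. SDS-PAGE (8% gel iNOS-2, 12% TNF-α), nitrocellulose transfer, alkaline phosphatase secondary with NBT/BCIP. Band densities normalized to β-actin. LPS-only and untreated cells served as controls.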

RAW264.7 [8] = assay: Antiinflammatory activity in mouse RAW264.7 cells assessed as downregulation of LPS-induced TNFalpha expression at 4.5 uM after 24 hrs by Western blotting analysis; format: functional, cell-based; outline: as §3
RAW264.7 [9] = assay: Antiinflammatory activity in mouse RAW264.7 cells assessed as inhibition of LPS-induced NO production at 3 uM by Griess method; format: functional; design: scale not given: the % may be the effect or the level left
Outline: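 RAW 264.7 cells plated at 5 × 10^5/well and exposed to LPS (E. coli 0111:B4, 1 μg/mL) together with peptide at varying doses. Cells with and without LPS served as maximum and basal NO controls. Nitrite in the supernatant measured by Griess reagent at 548 nm against a sodium nitrite standard curve, and percent inhibition of NO calculated.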

[10] = Binding affinity to PE/PG lipid vesicles assessed as increase in helical structure at 36 uM by circular dichroism analysis; format: physicochemical
Outline: (§4)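 Peptides (~36 μM) with ~500 μM PC/Chol (8:1 w/w) or PE/PG (7:3 w/w) vesicles. CD spectra 250–190 nm at ~30 °C in 0.2 cm cuvette; 4–6 scans averaged at 20 nm/min, 0.5 nm interval.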

[11] = Binding affinity to PC/Chol lipid vesicles assessed as increase in helical structure at 36 uM by circular dichroism analysis; format: physicochemical; outline: as §4
[12] = Binding affinity to PE/PG lipid vesicles assessed as decrease in decrease in acrylamide-induced tryptophan fluorescence quenching at 1 uM; format: physicochemical
Outline: (§5)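 Acrylamide quencher added in aliquots from 3.0 M stock to peptide with PC/Chol (8:1) or PE/PG (7:3) SUVs, peptide/lipid 1:100. Trp excited at 295 nm. Values corrected for dilution and vesicle-blank scatter, then fitted to Stern–Volmer F0/F = 1 + KSV[Q].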

[13] = Binding affinity to PC/Chol lipid vesicles assessed as decrease in acrylamide-induced tryptophan fluorescence quenching at 1 uM; format: physicochemical; outline: as §5
[14] = Binding affinity to PC/Chol lipid vesicles assessed as induction of large blue shift at 1 uM by fluorescence assay; format: physicochemical
[15] = Binding affinity to PE/PG lipid vesicles assessed as induction of large blue shift at 1 uM by fluorescence assay; format: physicochemical
[16] = Induction of dissipation of diffusion potential in PC/Chol lipid vesicles by fluorescence assay; format: physicochemical
Outline: (§6)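 SUVs of PC/Chol (8:1 w/w) or PE/PG (7:3 w/w) treated with peptide. Dissipation of diffusion potential taken as percentage fluorescence recovery ~5 min after peptide addition, with valinomycin used for reference levels. Plotted against peptide/lipid molar ratio.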

[17] = Induction of dissipation of diffusion potential in PE/PG lipid vesicles by fluorescence assay; format: physicochemical; outline: as §6
Staphylococcus aureus [18] = assay: Bactericidal activity against Staphylococcus aureus ATCC 9144 assessed as induction of membrane depolarization at up to 7 uM by DiSC3(5) staining-based fluorescence assay; format: functional, organism-based
Outline: (§7)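 Membrane potential dye diS-C3-5 preincubated 1 h with hRBC or S. aureus suspensions; I0 is steady-state fluorescence after this incubation. Peptide then added at varying concentrations. Depolarization expressed as percentage fluorescence recovery (Ft) versus peptide concentration.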

[19] = Cytotoxicity against human RBC assessed as induction of membrane depolarization at up to 16 uM by DiSC3(5) staining-based fluorescence assay; format: cell-based; details: erythrocyte; outline: as §7
Escherichia coli [20] = assay: Bactericidal activity against Escherichia coli ATCC 10536 assessed as induction of membrane damage at 5 uM after 30 mins by propidium iodide staining-based flow cytometric analysis; format: functional, organism-based
Outline: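 Mid-log E. coli incubated with peptide (~5.0 μM) 30 min at 37 °C with shaking. Cells washed twice in PBS, stained with propidium iodide 30 min at 4 °C, washed and resuspended. 10000 events per sample by flow cytometry, compared with peptide-free control.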

[21] = Cytotoxicity against human RBC assessed as induction of membrane damage at 25 uM after 5 mins by annexin V-FITC staining-based FACS flow cytometric analysis; format: cell-based; details: erythrocyte
Outline: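 hRBCs (~3.0 × 10^7 cells/mL) treated with peptide (~25.0 μM) for 5 min at room temperature. Stained with FITC-annexin V and analysed by flow cytometry, 10000 events, compared with untreated control.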

Escherichia coli [22] = assay: Drug uptake in Escherichia coli ATCC 10536 assessed as membrane localization at 3 uM after 30 mins by confocal microscopic analysis; format: ADME, organism-based; details: in vivo, 0.5 h
Outline: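 E. coli (~10^6 CFU/mL) in LB incubated with fluorescent-labeled peptide (~3.0 μM) for half an hour. Cells centrifuged, washed and imaged by confocal microscopy (DIC and fluorescence).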

Aspergillus fumigatus = assay: Antifungal activity against Aspergillus fumigatus after 72 hrs by NCCLS microbroth dilution method; format: functional
Outline: (§8)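 Microbroth dilution in MOPS-buffered RPMI 1640 following NCCLS guidelines. Inoculum 1−5 × 10^3 cells/mL, peptide range 50−0.36 (mass/mL). Plates held in a moist chamber at 35 °C and A492 read after 48 h (Candida spp.), 72 h (A. fumigatus, S. schenckii, C. neoformans) or 96 h (T. mentagrophytes). MIC taken as 90% growth inhibition versus growth control.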

[23] = test system: Trichophyton mentagrophytes; assay: Antifungal activity against Trichophyton mentagrophytes after 96 hrs by NCCLS microbroth dilution method; format: functional; outline: as §8
Sporothrix schenckii = assay: Antifungal activity against Sporothrix schenckii after 72 hrs by NCCLS microbroth dilution method; format: functional; outline: as §8
Candida parapsilosis = assay: Antifungal activity against Candida parapsilosis ATCC 22019 after 48 hrs by NCCLS microbroth dilution method; format: functional; details: Lodderomyces parapsilosis, ATCC 22019, 48 h; outline: as §8
Cryptococcus neoformans = assay: Antifungal activity against Cryptococcus neoformans after 72 hrs by NCCLS microbroth dilution method; format: functional; outline: as §8
Candida albicans = assay: Antifungal activity against Candida albicans after 48 hrs by NCCLS microbroth dilution method; format: functional; outline: as §8
Klebsiella pneumoniae = assay: Antibacterial activity against Klebsiella pneumoniae ATCC 27736 after 18 hrs by broth dilution method; format: functional; details: ATCC 27736, 18 h
Outline: (§9)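 Bacteria grown aerobically at 37 °C in Mueller-Hinton broth to mid-log phase (OD600), diluted to ~10^6 cfu/mL, then mixed 1:1 with 2-fold serial peptide dilutions in water. Incubation ~18 h at 37 °C before MIC read-out (μM).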

Pseudomonas aeruginosa = assay: Antibacterial activity against Pseudomonas aeruginosa ATCC BAA-427 after 18 hrs by broth dilution method; format: functional; details: ATCC BAA-427, 18 h; outline: as §9
Staphylococcus aureus [24] = assay: Antibacterial activity against methicillin-resistant Staphylococcus aureus after 18 hrs by broth dilution method; format: functional; outline: as §9
Escherichia coli [25] = assay: Antibacterial activity against Escherichia coli ATCC 10536 after 18 hrs by broth dilution method; format: functional; details: ATCC 10536, 18 h; outline: as §9
Bacillus subtilis = assay: Antibacterial activity against Bacillus subtilis ATCC 6633 after 18 hrs by broth dilution method; format: functional; details: ATCC 6633, 18 h; outline: as §9
[26] = test system: Staphylococcus epidermidis; assay: Antibacterial activity against Staphylococcus epidermidis NRRL B-4268 after 18 hrs by broth dilution method; format: functional; details: NRRL B-4268, 18 h; outline: as §9
Staphylococcus aureus [27] = assay: Antibacterial activity against Staphylococcus aureus ATCC 9144 after 18 hrs by broth dilution method; format: functional; details: ATCC 9144, 18 h; outline: as §9
NIH3T3 = assay: Cytotoxicity against mouse 3T3 cells assessed as cell viability up to 25 uM by MTT assay; format: cell-based
Outline: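 Murine 3T3 fibroblasts, grown in DMEM/IMDM with 10% FCS at 37 °C, 5% CO2, seeded at 10000 cells/well. Viability after peptide exposure measured by MTT (mitochondrial dehydrogenase) across a dose range.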

[28] = Cytotoxicity against human RBC assessed as hemolysis at 60 uM; format: cell-based, Erythrocyte; details: red blood cells (RBC), read-out: Activity
Outline: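 hRBCs in PBS exposed to peptide. Hemoglobin release read as supernatant absorbance at 540 nm. Hemolysis % = (Asample − Ablank)/(Atriton − Ablank) × 100, with PBS blank and 0.2% Triton X-100 (final) as 100% reference.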

RAW264.7 [29] = assay: Antiinflammatory activity in mouse RAW264.7 cells assessed as inhibition of LPS-induced TNFalpha secretion at 1.5 to 4.5 uM after 12 hrs by ELISA; format: functional, cell-based; outline: as §2
[30] = Drug uptake in human RBC assessed as membrane localization at 9 uM after 10 to 30 mins by confocal microscopic analysis; format: ADME; details: erythrocyte
Outline: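 Fresh hRBCs (3% in PBS) incubated with NBD-labeled peptide (~9.0 μM) for 10–30 min at 37 °C. Washed, fixed in 2% paraformaldehyde 10 min, and imaged by confocal microscopy at constant photomultiplier setting.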

CC(C)C[C@H](N)C(=O)O [LEUCINE]
inhibition (Lipopolysaccharide (LPS) [1]): Active | inhibition (Lipopolysaccharide (LPS) [2]): 90% | inhibition (Lipopolysaccharide (LPS) [3]): 72% | Activity (Lipopolysaccharide (LPS) [4]): Active | Activity (Lipopolysaccharide (LPS) [5]): Active | inhibition (RAW264.7 [6]): Active | Activity (RAW264.7 [7]): Active | Activity (RAW264.7 [8]): Active | Activity (RAW264.7 [9]): 90% | Activity [10]: Active | Activity [11]: Active | Activity [12]: Active | Activity [13]: Active | Activity [14]: Active | Activity [15]: Active | Activity [16]: Active | Activity [17]: Active | Activity (Staphylococcus aureus [18]): Active | Activity [19]: Toxic | Activity (Escherichia coli [20]): Active | Activity [21]: Toxic | Drug uptake (Escherichia coli [22]): Active | MIC (Aspergillus fumigatus): 3.1 µM (≈ 0.407 µg/mL) | MIC [23]: 1.56 µM (≈ 0.205 µg/mL) | MIC (Sporothrix schenckii): 1.56 µM (≈ 0.205 µg/mL) | MIC (Candida parapsilosis): 3 µM (≈ 0.394 µg/mL) | MIC (Cryptococcus neoformans): 6.1 µM (≈ 0.8 µg/mL) | MIC (Candida albicans): 3.1 µM (≈ 0.407 µg/mL) | MIC (Klebsiella pneumoniae): 6.2 µM (≈ 0.813 µg/mL) | MIC (Pseudomonas aeruginosa): 11.2 µM (≈ 1.47 µg/mL) | MIC (Staphylococcus aureus [24]): 6.25 µM (≈ 0.82 µg/mL) | MIC (Escherichia coli [25]): 6.25 µM (≈ 0.82 µg/mL) | MIC (Bacillus subtilis): 10.5 µM (≈ 1.38 µg/mL) | MIC [26]: 12.1 µM (≈ 1.59 µg/mL) | MIC (Staphylococcus aureus [27]): 6.25 µM (≈ 0.82 µg/mL) | Activity (NIH3T3): Toxic | hemolysis at 60 µM [28]: 80% | inhibition (RAW264.7 [29]): Active | Drug uptake [30]: Active
